Values after ≈ are worked out from the molar mass of the structure shown. Active and inactive are the calls of the source. The calls are words filed in the database; no cut-off is given here. Positions of bridges follow the written chain, without caps; N, C: chain ends. Residues, ends and D or L forms follow the SMILES beside them.
What was measured:
[1] = Drug internalization in mouse RAW264.7 using FITC-labeled compound at 2 uM pre-incubated for 1 hr with macropinocytosis inhibitor amiloride followed by compound addition and subsequent incubation for 2 hrs by flow cytometry; format: ADME, cell-based; conditions: raw264.7, 2 h
In short: (§1)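 RAW264.7 cells were pretreated 1 h at 37 °C with 3 mM amiloride, 20 µM nocodazole, 6 µg/mL chlorpromazine or 5 mM MβCD. FITC-labeled peptide was then added for 2 h at 37 °C. Extracellular fluorescence was quenched with 0.4% Trypan blue and intracellular fluorescence read by flow cytometry against an untreated control.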

[2] = Drug uptake in mouse RAW264.7 using FITC-labeled compound at 5 uM incubated for 0.5 hrs by flow cytometry; format: ADME, cell-based; conditions: raw264.7, 0.5 h
In short: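 Confluent RAW264.7 cells were resuspended in PBS and incubated at 37 °C with 5 µM FITC-labeled peptide. Samples taken at 0.5 h and 2 h were quenched with 0.4% Trypan blue for extracellular fluorescence. Uptake (percent internalized cells) was read by flow cytometry, with free FITC as negative control.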

Salmonella typhimurium [3] = test: Bactericidal activity against 2 hrs-gentamicin pre-exposed Salmonella typhimurium ATCC 14028 assessed as effect on bacterial re-growth at 10 uM measured after 9 hrs; format: functional, organism-based; conditions: Salmonella enterica subsp. enterica serovar Typhimurium
In short: (§2)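 RAW264.7 cells in DMEM/10% FBS were infected with S. Typhimurium ATCC14028 at MOI 10 for 1 h, then given 100 µg/mL gentamicin for 2 h at 37 °C and washed. Cells were treated with 10 µM agent for 1, 3, 6, 9 and 12 h, lysed with 0.1% Triton X-100, and surviving intracellular bacteria were serially diluted and plated for CFU.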

Salmonella typhimurium [4] = test: Antibacterial activity against Salmonella typhimurium ATCC 14028 infected in ICR mouse model of peritonitis assessed as reduction colony forming units in total peritoneal fluids at 1 umol/kg, ip dosed at 2 hrs post infection and measured after 10 hrs post dose; format: functional, Salmonella enterica subsp. enterica serovar Typhimurium
In short: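 Six-week-old female ICR mice (six per group) received ip S. Typhimurium ATCC14028 (5 × 10^5 CFU, 0.5 mL). Peptide was given ip 2 h post-infection and mice were killed 10 h after treatment. Peritoneum was lavaged with 5 mL ice-cold PBS and total CFU counted. For intracellular CFU, pelleted cells were treated with 100 µg/mL gentamicin for 1 h at 37 °C, washed, lysed and plated. PBS served as negative control, ciprofloxacin as positive.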

[5] = Drug internalization in mouse RAW264.7 using FITC-labeled compound at 2 uM incubated for 2 hrs at 4 degC by flow cytometry; format: ADME, cell-based; conditions: raw264.7, 2 h
Salmonella typhimurium [6] = test: Antibacterial activity against Salmonella typhimurium ATCC 14028 using 1 hr cathepsin B pre-treated compound followed by incubation for 16 to 18 hrs at pH 5 by broth microdilution method; format: functional, Salmonella enterica subsp. enterica serovar Typhimurium; conditions: Salmonella enterica
In short: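 Cathepsin B (bovine spleen, 10 µg/mL) was added for 1 h at 37 °C, and the reaction was stopped with 9 volumes of MHB. MIC was then run by broth microdilution (5 × 10^5 CFU/mL, 16–18 h, 37 °C) in medium adjusted to pH 5.0.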

[7] = Drug internalization in mouse RAW264.7 using FITC-labeled compound at 2 uM pre-incubated for 1 hr with lipid rafts disruptor methyl-beta-cyclodextrin followed by compound addition and subsequent incubation for 2 hrs by flow cytometry; format: ADME, cell-based; conditions: raw264.7, 2 h; in short: as §1
Salmonella typhimurium [8] = test: Bactericidal activity against 2 hrs-gentamicin pre-exposed Salmonella typhimurium ATCC 14028 assessed as reduction colony forming units at 10 uM measured within 9 hrs; format: functional, organism-based; conditions: Salmonella enterica subsp. enterica serovar Typhimurium; in short: as §2
Salmonella typhimurium [9] = test: Antibacterial activity against Salmonella typhimurium ATCC 14028 assessed as microbial inhibition zone pretreated for 1 hr at 4 to 100 degC by inhibition zone assay; conditions: Salmonella enterica subsp. enterica serovar Typhimurium
Salmonella typhimurium [10] = test: Antibacterial activity against Salmonella typhimurium ATCC 14028 infected in ICR mouse model of peritonitis assessed as mouse survival at 2 umol/kg, ip dosed at 0.5 and 8 hrs post infection and measured daily for 7 days
Salmonella typhimurium [11] = test: Antibacterial activity against Salmonella typhimurium ATCC 14028 infected in ICR mouse model of peritonitis assessed as reduction colony forming units in spleen at 1 to 2 umol/kg, ip dosed at 2 hrs post infection and measured after 10 hrs post dose relative to marine peptide N6; format: functional, Salmonella enterica subsp. enterica serovar Typhimurium; parameters: scale not given: the % may be the effect or the level left
In short: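 Female ICR mice, six weeks old (six per group), were infected ip with S. Typhimurium ATCC14028 (5 × 10^5 CFU, 0.5 mL). Peptide was given ip at 1, 1.5 or 2 µmol/kg 2 h post-infection. Mice were killed 10 h after treatment, and kidneys and spleens were homogenized in sterile PBS for CFU counts of translocated bacteria. PBS-treated mice served as negative control, ciprofloxacin-treated mice as positive.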

Compound | Drug uptake [1] | Drug uptake [2] [%] | Activity (Salmonella typhimurium [3]) | Activity (Salmonella typhimurium [4]) [log10CFU] | Drug uptake [5] | MIC (Salmonella typhimurium [6]) [µM] | Drug uptake [7] | Activity (Salmonella typhimurium [8]) | Activity (Salmonella typhimurium [9]) | Activity (Salmonella typhimurium [10]) [%] | Activity (Salmonella typhimurium [11]) [%]
CC(C)[C@@H]1NC(=O)CNC(=O)[C@H](CC(N)=O)NC(=O)[C@H](CCCNC(=N)N)NC(=O)[C@H](Cc2ccc(O)cc2)NC(=O)[C@H](C(C)C)NC(=O)[C@@H](NC(=O)[C@@H](NC(=O)[C@H](CC(N)=O)NC(=O)[C@H](Cc2c[nH]c3ccccc23)NC(=O)[C@H](C)NC(=O)[C@H](Cc2ccccc2)NC(=O)CN)C(C)C)CSSC[C@@H](C(=O)N[C@@H](Cc2cnc[nH]2)C(=O)N[C@@H](CCCNC(=N)N)C(=O)N[C@@H](CCCNC(=N)N)C(=O)N[C@@H](C)C(=O)N[C@@H](CC(N)=O)C(N)=O)NC(=O)[C@H](C(C)C)NC(=O)[C@H](CCCNC(=N)N)NC1=O (H-GFAWNVCVYRNGVRVCHRRAN-NH2; disulfide 7-16) | Not Active | 30.4 | inactive | 3.04 | Not Active | 3.2 (≈ 7.92 µg/mL) | Active | Active | Active | 100 | 200
CC(C)[C@H](NC(=O)CCCCCN1C(=O)CC(SC[C@H](N)C(=O)N[C@@H](Cc2ccc(O)cc2)C(=O)NCC(=O)N[C@@H](CCCNC(=N)N)C(=O)N[C@@H](CCCCN)C(=O)N[C@@H](CCCCN)C(=O)N[C@@H](CCCNC(=N)N)C(=O)N[C@@H](CCCNC(=N)N)C(=O)N[C@@H](CCC(N)=O)C(=O)N[C@@H](CCCNC(=N)N)C(=O)N[C@@H](CCCNC(=N)N)C(=O)N[C@@H](CCCNC(=N)N)C(=O)O)C1=O)C(=O)N[C@@H](CCCNC(N)=O)C(=O)Nc1ccc(COC(=O)NCC(=O)N[C@@H](Cc2ccccc2)C(=O)N[C@@H](C)C(=O)N[C@@H](Cc2c[nH]c3ccccc23)C(=O)N[C@@H](CC(N)=O)C(=O)N[C@H](C(=O)N[C@H]2CSSC[C@@H](C(=O)N[C@@H](Cc3cnc[nH]3)C(=O)N[C@@H](CCCNC(=N)N)C(=O)N[C@@H](CCCNC(=N)N)C(=O)N[C@@H](C)C(=O)N[C@@H](CC(N)=O)C(=O)O)NC(=O)[C@H](C(C)C)NC(=O)[C@H](CCCNC(=N)N)NC(=O)[C@H](C(C)C)NC(=O)CNC(=O)[C@H](CC(N)=O)NC(=O)[C@H](CCCNC(=N)N)NC(=O)[C@H](Cc3ccc(O)cc3)NC(=O)[C@H](C(C)C)NC2=O)C(C)C)cc1 (stereo not given in full) | Active | 82.1 | inactive | 1.87 | Not Active | 13.6 (≈ 64.4 µg/mL) | Active | Active | – | – | 81
